From ChEMBL document CHEMBL4732237, “Discovery of 4-alkoxy-2-aryl-6,7-dimethoxyquinolines as a new class of topoisomerase I inhibitors endowed with potent in vitro anticancer activity” (2021)

Legend:
Assay type in all cases: functional
SNB-75 [1] = assay: Growth inhibition of human SNB-75 cells at 10 uM incubated for 48 hrs by sulforhodamine B assay relative to control; details: read-out: GI
Method in brief: (§1)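 NCI one-dose screen. Cells grown in RPMI 1640 with 5% FBS and 2 mM L-glutamine, plated and incubated 24 h at 37 °C, 5% CO2. DMSO-dissolved drug added, then 48 h further incubation. Adherent cells fixed with cold TCA, suspension cells fixed after settling. Stained with 0.4% SRB, absorbance read at 515 nm. Reported as percent growth relative to no-drug control and time-zero cell number.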

UO-31 = assay: Growth inhibition of human UO-31 cells at 10 uM incubated for 48 hrs by sulforhodamine B assay relative to control; details: read-out: GI
Method in brief: (§2)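 NCI one-dose screen across a 59-line panel. Cells were grown in RPMI 1640 with 5% FBS and 2 mM L-glutamine, plated and pre-incubated 24 h, then exposed to drug for 48 h at 37 °C, 5% CO2. Adherent cells were fixed with cold TCA (10% final), stained with 0.4% SRB in 1% acetic acid and read at 515 nm. Result is percent growth relative to no-drug control and time-zero cell count.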

OVCAR-5 = assay: Growth inhibition of human OVCAR-5 cells at 10 uM incubated for 48 hrs by sulforhodamine B assay relative to control; details: read-out: GI; method in brief: as §1
PC-3 = assay: Growth inhibition of human PC-3 cells incubated for 48 hrs by sulforhodamine B assay
Method in brief: (§3)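 NCI five-dose screen (0.01–100 µM; five concentrations plus control). Cells grown in RPMI 1640/5% FBS/2 mM L-glutamine and preincubated 24 h, with time-zero plates TCA-fixed. Drug exposure 48 h at 37 °C, followed by SRB protein staining and reading at 515 nm. GI50 is the concentration at [(Ti-Tz)/(C-Tz)]×100 = 50.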

MDA-MB-435 = assay: Growth inhibition of human MDA-MB-435 cells incubated for 48 hrs by sulforhodamine B assay
Method in brief: (§4)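 NCI five-dose screen covering 0.01–100 µM, prepared as 10-fold or ½-log dilutions from DMSO stock. Cells in RPMI 1640 with 5% FBS were exposed for 48 h at 37 °C after 24 h preincubation. Adherent cells were fixed with TCA (final 10%) and suspension cells were settled before fixing. Stain was SRB, read at 515 nm. GI50 = 50% reduction in net protein increase versus control, with Tz taken at drug addition.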

MDA-MB-231 = assay: Growth inhibition of human MDA-MB-231 cells incubated for 48 hrs by sulforhodamine B assay; method in brief: as §4
A498 = assay: Growth inhibition of human A498 cells at 10 uM incubated for 48 hrs by sulforhodamine B assay relative to control; details: read-out: GI; method in brief: as §2
OVCAR-8 = assay: Growth inhibition of human OVCAR-8 cells at 10 uM incubated for 48 hrs by sulforhodamine B assay relative to control; details: read-out: GI; method in brief: as §1
SF-268 = assay: Growth inhibition of human SF-268 cells at 10 uM incubated for 48 hrs by sulforhodamine B assay relative to control; details: read-out: GI; method in brief: as §1
A549 = assay: Growth inhibition of human A549 cells incubated for 48 hrs by sulforhodamine B assay; method in brief: as §4
EKVX [2] = assay: Growth inhibition of human EKVX cells at 10 uM incubated for 48 hrs by sulforhodamine B assay relative to control; details: read-out: GI
Method in brief: (§5)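 NCI-60 single-dose screen. Cells were grown in RPMI 1640 with 5% FBS and 2 mM L-glutamine and plated 24 h before drug addition. Compound was added at one concentration in DMSO-derived medium and incubated for 48 h at 37 °C in 5% CO2. Read-out was SRB protein stain at 515 nm. Result is percent growth versus the no-drug control and the time-zero cell count; values below 0 indicate lethality.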

SNB-75 [3] = assay: Growth inhibition of human SNB-75 cells incubated for 48 hrs by sulforhodamine B assay; method in brief: as §3
HCC 2998 = assay: Growth inhibition of human HCC 2998 cells incubated for 48 hrs by sulforhodamine B assay; method in brief: as §4
Malme-3M = assay: Growth inhibition of human Malme-3M cells at 10 uM incubated for 48 hrs by sulforhodamine B assay relative to control; details: read-out: GI; method in brief: as §1
U-251 = assay: Growth inhibition of human U-251 cells incubated for 48 hrs by sulforhodamine B assay
Method in brief: (§6)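 NCI five-dose assay, with drug stocks in DMSO diluted in medium to five concentrations (10-fold or ½-log series). Cells in RPMI 1640/5% FBS were pre-incubated 24 h, and time-zero plates were TCA-fixed at drug addition. After 48 h at 37 °C, cells were TCA-fixed, SRB-stained and read at 515 nm. GI50 is from [(Ti-Tz)/(C-Tz)]×100 = 50, TGI from Ti = Tz, and LC50 from [(Ti-Tz)/Tz]×100 = -50.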

HCT-116 = assay: Growth inhibition of human HCT-116 cells incubated for 48 hrs by sulforhodamine B assay; method in brief: as §4
NCI-H522 = assay: Growth inhibition of human NCI-H522 cells at 10 uM incubated for 48 hrs by sulforhodamine B assay relative to control; details: read-out: GI; method in brief: as §1
NCI/ADR-RES = assay: Growth inhibition of human NCI/ADR-RES cells incubated for 48 hrs by sulforhodamine B assay; method in brief: as §3
NCI-H226 = assay: Growth inhibition of human NCI-H226 cells at 10 uM incubated for 48 hrs by sulforhodamine B assay relative to control; details: read-out: GI; method in brief: as §1
K562 = assay: Growth inhibition of human K562 cells at 10 uM incubated for 48 hrs by sulforhodamine B assay relative to control; details: read-out: GI; method in brief: as §5
MDA-MB-468 = assay: Growth inhibition of human MDA-MB-468 cells incubated for 48 hrs by sulforhodamine B assay; method in brief: as §4
EKVX [4] = assay: Growth inhibition of human EKVX cells incubated for 48 hrs by sulforhodamine B assay; method in brief: as §4
SW-620 = assay: Growth inhibition of human SW-620 cells incubated for 48 hrs by sulforhodamine B assay; method in brief: as §6
HOP-62 = assay: Growth inhibition of human HOP-62 cells incubated for 48 hrs by sulforhodamine B assay; method in brief: as §4
SK-MEL-5 = assay: Growth inhibition of human SK-MEL-5 cells at 10 uM incubated for 48 hrs by sulforhodamine B assay relative to control; details: read-out: GI; method in brief: as §1
SF-539 = assay: Growth inhibition of human SF-539 cells at 10 uM incubated for 48 hrs by sulforhodamine B assay relative to control; details: read-out: GI; method in brief: as §1

## COc1cc2nc(-c3ccc(Cl)cc3)cc(OCCCN3CCC(O)CC3)c2cc1OC
SNB-75 [1]
  inhibition of growth at 10 µM: 62%
UO-31
  inhibition of growth at 10 µM: 62%
OVCAR-5
  inhibition of growth at 10 µM: 62%
PC-3
  GI50: 2020 nM
MDA-MB-435
  GI50: 2050 nM
MDA-MB-231
  GI50: 665 nM
A498
  inhibition of growth at 10 µM: 62%
OVCAR-8
  inhibition of growth at 10 µM: 62%
SF-268
  inhibition of growth at 10 µM: 62%
A549
  GI50: 2200 nM
EKVX [2]
  inhibition of growth at 10 µM: 62%
SNB-75 [3]
  GI50: 1760 nM
HCC 2998
  GI50: 1950 nM
Malme-3M
  inhibition of growth at 10 µM: 62%
U-251
  GI50: 2810 nM
HCT-116
  GI50: 1440 nM
NCI-H522
  inhibition of growth at 10 µM: 62%
NCI/ADR-RES
  GI50: 925 nM
NCI-H226
  inhibition of growth at 10 µM: 62%
K562
  inhibition of growth at 10 µM: 62%
MDA-MB-468
  GI50: 1560 nM
EKVX [4]
  GI50: 1330 nM
SW-620
  GI50: 3050 nM
HOP-62
  GI50: 1980 nM
SK-MEL-5
  inhibition of growth at 10 µM: 62%
SF-539
  inhibition of growth at 10 µM: 62%
